The test system of this series is MS2 coat protein. Description: apparent Kd, MS2 coat protein; higher = weaker binding; RNA-MaP array; FMN 200 µM where present. A digest of the protocol: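 The apparent Kd comes from binding curves fitted cluster by cluster, filtered, and summarised as a median. Those curves followed SNAP-549-labelled MS2 coat protein from 0.7 or 1.5 nM, doubling to 3 µM, on Illumina sequencing-chip clusters where stalled E. coli RNA polymerase had transcribed the designs, without and then with constant ligand. The buffer was 100 mM Tris-HCl pH 7.5, 80 mM KCl, 4 mM MgCl2, BSA, DTT, yeast tRNA and Tween-20, and green signal was normalised to red-channel RNA signal and control-cluster median Fmax.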

Where [1] appears, read: designed as: OFF switch for flavin mononucleotide, no ligand.
Setting [2] is: ligand present: flavin mononucleotide, designed as: OFF switch for flavin mononucleotide.
Where [3] appears, read: designed as: ON switch for flavin mononucleotide, no ligand.
Where [4] appears, read: ligand present: flavin mononucleotide, designed as: ON switch for flavin mononucleotide.

The apparent Kd is a dissociation constant that holds for the conditions of the assay. Consider “GUUCUGCCUCCUGCCGGAACAUGAGGAUCACCCAUGUUGCCUGAGGAUAUCCUAUGGCGCCCACAGGAGAAGGCGGGCAACAUA”, for which the “apparent Kd” value came to 38.1 nM under setting [1] and 233 nM under setting [2].

For “CGCACUAAACAUGAGGAUCACCCAUGUAACUAAGAGCUAGUCAGAAGGCAUAAUUAGUGAAUUAAUGAGGAUAUGAAUAGUGCG”, the “apparent Kd” value is 157 nM under setting [3] and 62.2 nM under setting [4].

As for “UGAUCGAAAGAUCAUAGAUUCUGCUAGGAUAUGCAGAAGUUGCGCUUUACAUGAGGAUCACCCAUGUAGAAGGAGUAGAGUCUA”, the “apparent Kd” value under setting [1] worked out at 6.59 nM and the “apparent Kd” value under setting [2] was found to be 6.78 nM.

Consider “GGUCGUUGAGGAUAUACGAACAUGUCGCCAGAUGUCAUGGUACAUGAGGAUCACCCAUGUAGAAGGUGGUGGUC”, for which the “apparent Kd” value is, setting by setting: under setting [1], 75 nM; under setting [2], 25.7 nM.

With “GUUAUGCGAGGAUAUACAUGAGGAUCACCCAUGUAAUCUGGUGGCGUGAAAAUAAAGUGUAGAAGGCGCUGACC”, the “apparent Kd” value was 17.6 nM under setting [1] and 31.9 nM under setting [2].

On to “GGGUGAUCUUUAGGAUAUCCCGCGCCAAAGUGCGUUUAUACUACAUGAGGAUCACCCAUGUAACGGGAGAAGGGAGGAAGCCCG”, for which the “apparent Kd” value reads like this: under setting [3], 81.7 nM; under setting [4], 29 nM.

As to “AUUAAUUAAUUAAUACAUGAGGAUCACCCAUGUAAUAAGAUCUAGGAUAUCAGCUCGUUUAGAGCUGAGAAGGAGAUCACAUGU”, the “apparent Kd” value was 42.6 nM under setting [3] and 37.2 nM under setting [4].

As to “CUUCUGUAAGGAUAUUGCGAUAAGCAUGACAUCGCCGGUCGCAAGAAGGUACAUGAGGAUCACCCAUGUGCGGU”, the “apparent Kd” value is, setting by setting: under setting [1], 161 nM; under setting [2], 152 nM.

Turning to “AGCAUGUAAGGAUAUGCAAGUGGCACGGAUAGUACCAGAAAGCAGAAGGUACAUGAGGAUCACCCAUGUGCUCC”, the “apparent Kd” value amounted to 26.8 nM under setting [1] and 94.9 nM under setting [2].

Consider “GCCUUACAUGAGGAUCACCCAUGUGAGGAUAUUAACAGCUGCACUACUGAAGCGGCUGUAAGAAGGCACGUGGU”, for which the “apparent Kd” value was 30.5 nM under setting [1] and 37.8 nM under setting [2].

Turning to “AAAAAACAUGAGGAUCACCCAUGUCCAAAAAAAAAAGGAUAUGCAAAAAAAAAAAAAAAAGCAGAAGGUUUAAAAA”, the “apparent Kd” value reads like this: under setting [3], 68.4 nM; under setting [4], 74.7 nM.

As to “UCAAAGCCAUUUUGGCGAGUCACAUGAGGAUCACCCAUGUAACAGGAUAUCGAUUGGCUUCCCGGCGAGAAGGGUUACUAGGGA”, the “apparent Kd” value runs as follows: under setting [1], 10.8 nM; under setting [2], 15.5 nM.

Take “GUGUCUAACUAGAAGGCCGAUAGCAAAGCUAUCGGAGGAUAUGGGUUCCGGAAACGGACAUGAGGAUCACCCAUGUGGCACAAA”: the “apparent Kd” value was determined as 103 nM under setting [3] and 13.8 nM under setting [4].

In the case of “UCGUUUAUACAAGGAUAUCAAUUUUAGCUUAAUUCAACAUGAGGAUCACCCAUGUAACUAUGGAGUGAGAAGGUGUAAUGGCUU”, the “apparent Kd” value came to 522 nM under setting [3] and 222 nM under setting [4].

Regarding “CAGCACUAUCGAGAGGAUAUGCGGUGAUGGACAUGAGGAUCACCCAUGUUAGCGGUAGCAUCACGGCAGAAGGCUCUGCUGCUGC”, the “apparent Kd” value runs as follows: under setting [3], 28.8 nM; under setting [4], 19.9 nM.

For the sequence “GUUACACAUGAGGAUCACCCAUGUAAGGAUAUGCUGCGGUCGCGCUGACGUGACUGCAGCAGAAGGUACAAUUG”, the “apparent Kd” value under setting [1] was determined as 84.7 nM and the “apparent Kd” value under setting [2] came to 88.6 nM.

For the sequence “GGAGCCGGUACUGAGGAUAUUCAUAUUAAAACAUGAGGAUCACCCAUGUAGGCCAGAAGGCCUUGGGAGAAGGCAGACCAGCUCG”, the “apparent Kd” value by setting is: under setting [3], 391 nM; under setting [4], 26.7 nM.

On to “GGAUAGGACAGAGGAUAUACGUGCUAGAGAUACUAGCACAAUUUCCUCACAUGAGGAUCACCCAUGUAGAAGGCUGUCCUAUCG”, for which the “apparent Kd” value is, setting by setting: under setting [1], 6.08 nM; under setting [2], 26.3 nM.

Regarding “UGGCUACAUGAGGAUCACCCAUGUCAGGAUAUGCCGUCGGCUUGCCUUCGUCGUUCGGGUAGAAGGGACUGCGG”, the “apparent Kd” value under setting [1] worked out at 28.1 nM and the “apparent Kd” value under setting [2] is 28.1 nM.

As for “AAUUCACAUGAGGAUCACCCAUGUCAGGAUAUGGUUUCACGUGUUUCUUUGCUUGAGGCCAGAAGGGACAGCUA”, the “apparent Kd” value runs as follows: under setting [1], 71.8 nM; under setting [2], 94.4 nM.

Turning to “GGCGGCGCGGGCCACCGCAGGGCCAGAAGGACAUGAGGAUCACCCAUGUGGCAGGACAGGGCGGUGUAGGAUAUGGCAGGCUGG”, the “apparent Kd” value runs as follows: under setting [1], 8.35 nM; under setting [2], 10.6 nM.

Regarding “GUUGUUCGAGGAUAUACAUGAGGAUCACCCAUGUGUGUUGUGGGCGACGUUCGUUUAUGUAGAAGGCGAGCGGC”, the “apparent Kd” value runs as follows: under setting [1], 63.3 nM; under setting [2], 92.1 nM.

Take “AAGUCGUUAGGAUAUACAUGGAUAUACAUUUAUGUAGAACUACAUGAGGAUCACCCAUGUAGAAGGAACGAAUA”: the “apparent Kd” value reads like this: under setting [1], 38.2 nM; under setting [2], 54 nM.

As for “GUCAGCUCGUGAGGAUAUACAACACUGCCUCGGCAGUGUAUUAAGAUCACAUGAGGAUCACCCAUGUAGAAGGCACGAGCUGAU”, the “apparent Kd” value is, setting by setting: under setting [1], 13.4 nM; under setting [2], 214 nM.

Turning to “GGCUCCGCUCGAGGAUAUAGCUGCAUGUAGUGUCCUGAGGCACAUGAGGAUCACCCAUGUGUAGGCUAGAAGGCGACGGACACU”, the “apparent Kd” value runs as follows: under setting [1], 8.81 nM; under setting [2], 26.2 nM.

For the sequence “CUUCCAGUUGCAGGAUAUCGAGAGGAGAGAUUACGAGAAGGGCAACAUGAGGAUCACCCAUGUAUGUGCUUGGGACAACCUAUC”, the “apparent Kd” value by setting is: under setting [1], 16.8 nM; under setting [2], 107 nM.

With “AGUCGGAUCUAUUAACAUGAGGAUCACCCAUGUAUUUGCAACUAGGAUAUCGAUUAUUAUUUCGUCGAGAAGGAGUAUACAUAA”, the “apparent Kd” value was determined as 24.2 nM under setting [1] and 37.3 nM under setting [2].

In the case of “UGUAUUAACGGAGGAUAUCGAUAUCAAACAUGAGGAUCACCCAUGUUGAGGAUCACCCAUGUCCACGAGAAGGCCGGCGUACUC”, the “apparent Kd” value was found to be 30.3 nM under setting [3] and 30 nM under setting [4].

Take “GAACUGAAGCAUAGCUUUAGUCGUACAUGAGGAUCACCCAUGUAGGAUAUGGUAGGCAUCGCUUACUAGAAGGAUAGAGUGAUC”: the “apparent Kd” value reads like this: under setting [1], 172 nM; under setting [2], 87.1 nM.

As for “GUGCCUAACUAGAAGGCCCAAUGCAAAGCAUCGGGAGGAUAUGGGUUUAAUAAAUAAACAUGAGGAUCACCCAUGUGGCACAAA”, the “apparent Kd” value under setting [4] was 10.4 nM.

Take “UGACCCAUGACAUGAGAUGACAUGAGGAUCACCCAUGUUUACAAGGAUAUGUUGAUGAAACAUCAACAGAAGGUGUAAUGGGAU”: the “apparent Kd” value is, setting by setting: under setting [1], 53.7 nM; under setting [2], 385 nM.

With “AACAUGGUACAGAAGGGCAAUUUAUUUAUUUAUUAUUUAGAACAGCAUUGCAGGAUAUGUUUAACAUGAGGAUCACCCAUGUAC”, the “apparent Kd” value is, setting by setting: under setting [3], 84.4 nM; under setting [4], 15.8 nM.

“UCCUUGUCCUGAGGAUAUCCGCGGUUCCCAAAAGGAGAAGGCAGGACAUGAGGAUCACCCAUGUACCCAGAAAACGUGCAGAGU”: the “apparent Kd” value reads like this: under setting [1], 36.8 nM; under setting [2], 313 nM.

As to “AUUUUAAUAUAGGAUAUCGAAAUUAUUAUUUAACGAGAAGGAUGAACAUGAGGAUCACCCAUGUGGUAUCAUGG”, the “apparent Kd” value was 223 nM under setting [1] and 204 nM under setting [2].

On to “AAUCAGUCAGGAUAUCGUUAAUUUAAUUGUUUGUUUUAGUUCGAGAAGGGACAUGAGGAUCACCCAUGUACUUA”, for which the “apparent Kd” value reads like this: under setting [1], 24.8 nM; under setting [2], 26.8 nM.

Take “GAUCUGUGGCUUUCGCUUUGUUCACAUGAGGAUCACCCAUGUAGAAGGUAGCGGUUGAAAUUCGCUGAGGAUAUACAUAGGUGC”: the “apparent Kd” value under setting [1] worked out at 24.4 nM and the “apparent Kd” value under setting [2] was 52.7 nM.

Regarding “CAGCCCUGAGGAUAUCCCUACUUGUACAUGAGGAUCACCCAUGUUCUCCUCUGGGCUUUGGGAGAAGGCAGGUCUC”, the “apparent Kd” value under setting [1] is 15 nM and the “apparent Kd” value under setting [2] is 17.7 nM.

Take “AGGAAACAUGAGGAUCACCCAUGUAAAGAAGGGUGAGGAUAUACAAAGAAAAGAAAGAAAGUAGAAGGCACAAAAG”: the “apparent Kd” value reads like this: under setting [3], 556 nM; under setting [4], 635 nM.

“CUUUAGUGAGGAUAUCAGUAGUAAUACAAUAGUAUUACUAUUGAGAAGGCACAUGAGGAUCACCCAUGUUCCUC”: the “apparent Kd” value reads like this: under setting [1], 24.6 nM; under setting [2], 141 nM.

Take “AGCCUACAUGAGGAUCACCCAUGUCAGGAUAUCUCGCGGCGCGUCAAGUUCACGCCGCAGAGAAGGGACUCGGG”: the “apparent Kd” value stood at 47.9 nM under setting [1] and 47.3 nM under setting [2].

With “GGUCCAUCUGUUAGGAUAUGCUUUGGGCUUCCGCAGUAGAAGGAACAUGAGGAUCACCCAUGUCCGAUGCCGUC”, the “apparent Kd” value by setting is: under setting [1], 25.1 nM; under setting [2], 30.3 nM.

As to “AAUAAACAUGAGGAUCACCCAUGUAAAUGGGUACAAGGAUAUGCGAAAAGAAACAAAGAAGCAGAAGGUGUAAAGA”, the “apparent Kd” value runs as follows: under setting [3], 836 nM; under setting [4], 1040 nM.

Take “AUCAGCUCGUCAGGAUAUACGUCCUGGUAAGAUCACAUGAGGAUCACCCAUGUAGAAGGGACGAGCUGAUAAGCACGAAAGUGC”: the “apparent Kd” value came out at 18.6 nM under setting [1] and 81.6 nM under setting [2].

In the case of “AAAAGAACGGCAGGAUAUGCAAGCACUGACCUCCCAAAAUAAAGAAACAUGAGGAUCACCCAUGUGCAGAAGGGCCAAAAGUGC”, the “apparent Kd” value under setting [1] worked out at 13.6 nM and the “apparent Kd” value under setting [2] was determined as 12.3 nM.

Regarding “AGUAACAGAGGAUAUACUGUUUUAUGUGUUUGUUAUUUUGAACAUGAGGAUCACCCAUGUAGAAGGCUGAAUAA”, the “apparent Kd” value was 22.2 nM under setting [1] and 21.3 nM under setting [2].

“CUUUCGUGAGGAUAUCAGUAGUAAUAAAAUAAAAUUACUACUGAGAAGGCACAUGAGGAUCACCCAUGUUCCUC”: the “apparent Kd” value by setting is: under setting [1], 25 nM; under setting [2], 138 nM.

Take “UUAGAAUUGCAAGGAUAUCUAAUUUAGAUAGUAAGAGAAGGUGCUUUAUAGUUACAUGAGGAUCACCCAUGUUUUUUUGUUUAU”: the “apparent Kd” value runs as follows: under setting [3], 35.1 nM; under setting [4], 27.3 nM.

Turning to “GCUGCAUAGUCAGGAUAUGCAAAGUAAUGUAUGGAAACAUACAUUACAACAUGAGGAUCACCCAUGUAGAAGGGACUGUGCAGU”, the “apparent Kd” value reads like this: under setting [1], 13.9 nM; under setting [2], 12.2 nM.

Values taken from the EternaBench riboswitch data.
